Data on 7 molecules can be found in ChEMBL document CHEMBL1681757, “Discovery of potent dipeptidyl peptidase IV inhibitors derived from β-aminoamides bearing substituted [1,2,3]-triazolopiperidines for the treatment of type 2 diabetes” (Bioorg Med Chem Lett, 2011).

Series [1] can be described thus: Cmax in rat at 20 mg/kg, po. The settings on record: in vivo. In kind it is ADME, organism-based. The arrangement: dose 20 mg/kg, route oral. In short, it runs like this: (§1)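 Healthy male rats (200–220 g), four per group, dosed orally at 20 mg/kg. Plasma exposure parameters derived: Cmax, Tmax, terminal half-life after oral dosing, and area under the concentration curve.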

Series [2] is described as follows: Tmax in rat at 20 mg/kg, po. Format: ADME, organism-based. The arrangement: dose 20 mg/kg, route oral. The settings on record: in vivo. A digest of the protocol: as §1
The nature of series [3]: AUC (0 to t) in rat at 20 mg/kg, po. The arrangement: dose 20 mg/kg, route oral. The settings on record: plasma. In kind it is ADME, organism-based. A digest of the protocol: as §1
A short description of series [4]: Terminal half life in rat at 20 mg/kg, po. The settings on record: in vivo, read-out: beta t1/2 (converted). Also on record: dose 20 mg/kg, route oral. Format: ADME, organism-based. In short, it runs like this:
as §1

The species named for series [5] is Mus musculus. Nature of the series: animal or person. The settings on record: ICR, Blood, po, 1 h, read-out: INH.
The species named for series [6] is Mus musculus. Nature of the series: animal or person. The settings on record: ICR, Blood, po, 1 h, read-out: INH. The source holds these as a separate data set.

Usually Cmax stands for the maximum level reached in the sampled fluid or tissue. As usually defined, the Tmax is the time from dosing to the highest level. Broadly, the AUC(0-t) is the area under the concentration-time curve up to a stated or last time point. Take `Cl.N[C@@H](CC(=O)N1CCn2nnc(C(F)F)c2C1)Cc1cc(F)c(F)cc1F`: the Cmax in series [1] amounted to 695 ng/mL. In series [2], the Tmax is 1 h. The molecule also showed an AUC(0-t) in series [3] of 2520 ng·h/mL. In series [4], the half-life is 2.27 h.
On to `N[C@@H](CC(=O)N1CCn2nnc(C(F)(F)F)c2C1)Cc1cc(F)c(F)cc1F.O=C(O)/C=C/C(=O)O`, for which the concentration in series [1] peaked (Cmax) at 965 ng/mL. Moreover, in the series filed under Mus musculus [5], the inhibition in vivo at 3 mg/kg stood at 19%. In the series filed under Mus musculus [6], the inhibition in vivo at 10 mg/kg is 27%. Also, the Tmax in series [2] was determined as 0.88 h. In series [3], this molecule displayed an AUC(0-t) of 4560 ng·h/mL. Besides, in series [4], the half-life was 2.53 h.
The molecule `Cl.NC(=O)c1nnn2c1CN(C(=O)C[C@H](N)Cc1cc(F)c(F)cc1F)CC2` showed a Cmax in series [1] of 231 ng/mL. Moreover, the Tmax in series [2] was found to be 0.63 h. Besides, the AUC(0-t) in series [3] was 871 ng·h/mL. Also, the half-life in series [4] was 2.23 h.
With `Cl.N[C@@H](CC(=O)N1CCn2nnc(-c3ccc(C(=O)O)cc3)c2C1)Cc1cc(F)c(F)cc1F`, the concentration in series [1] peaked (Cmax) at 600 ng/mL. Besides, the Tmax in series [2] came out at 0.38 h. This molecule also yielded an AUC(0-t) in series [3] of 1130 ng·h/mL. Also, in series [4], the half-life was 2.18 h.
In turn, `N[C@@H](CC(=O)N1CCn2nnc(-c3ccccn3)c2C1)Cc1cc(F)c(F)cc1F.O=C(O)/C=C/C(=O)O` returned a Cmax in series [1] of 484 ng/mL. Further, the Tmax in series [2] was 1.38 h. The molecule further displayed an AUC(0-t) in series [3] of 2510 ng·h/mL. For the same molecule, the half-life in series [4] is 2.67 h.
In the case of `Cl.N[C@@H](CC(=O)N1CCn2nnc(-c3ccco3)c2C1)Cc1cc(F)c(F)cc1F`, the peak level in series [1] (Cmax) was 255 ng/mL. For the same molecule, the Tmax in series [2] came out at 1 h. This molecule had an AUC(0-t) in series [3] of 730 ng·h/mL. Further, in series [4], the half-life was 1.87 h.
For `N[C@@H](CC(=O)N1CCn2nnc(-c3cnco3)c2C1)Cc1cc(F)c(F)cc1F.O=C(O)/C=C/C(=O)O`, the Cmax in series [1] amounted to 475 ng/mL. Also, the time to peak (Tmax) in series [2] is 1.88 h. This molecule also gave an AUC(0-t) in series [3] of 1640 ng·h/mL. Also, the half-life in series [4] is 1.35 h.
